Data on six molecules can be found in ChEMBL document CHEMBL2146443, “Cytotoxicity and DNA binding property of phenanthrene imidazole with polyglycol side chains” (Bioorg Med Chem Lett, 2012).

Series [1] relates to BGC-823. Nature of the series: Antiproliferative activity against human BGC823 cells by MTT assay. In kind it is functional, cell-based.
The subject of series [2] is Bel-7402. The experiment in a line: Antiproliferative activity against human Bel7402 cells by MTT assay. Type of series: functional, cell-based.
For series [3], the system named is KB. Nature of the series: Antiproliferative activity against human KB cells by MTT assay. In kind it is functional, cell-based.
Series [4] has as its system HL-60. Nature of the series: Antiproliferative activity against human HL60 cells by MTT assay. In kind it is functional, cell-based.
The test system of series [5] is Nucleic Acid. Nature of the series: Binding affinity to calf thymus DNA at 4 x 10^-5 M at pH 7.5 by UV-Vis spectrophotometry. Type of series: nucleic-acid assay. As to conditions: Bos taurus. The method in brief:
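UV–vis titration: compound at 4.0 × 10^-5 M with Ct-DNA added (0–400 μM) in 1 mM phosphate buffer pH 7.5, 20 mM NaCl, 5% DMSO (v/v), 25 °C. Absorbance read over 300–400 nm to avoid DNA interference; binding constants fitted at maximum absorption band.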

The subject of series [6] is Nucleic Acid. Nature of the series: Binding affinity to calf thymus DNA at 4 x 10^-5 M at pH 7.5 by fluorescence spectrophotometry. In kind it is nucleic-acid assay. The conditions noted are these: Bos taurus. The method, boiled down:
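Emission quenching: compound at 4.0 × 10^-5 M, excitation 320 nm, 5.0 nm slits, titrated with Ct-DNA 0–400 μM in 1 mM phosphate buffer pH 7.5, 20 mM NaCl, 5% DMSO, 25 °C. F/F0 plotted against DNA concentration; Stern-Volmer constants derived.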

The test system of series [7] is Nucleic Acid. Nature of the series: Binding affinity to calf thymus DNA at 2 x 10^-5 M at pH 7.5 by circular dichroism. In kind it is nucleic-acid assay. As to conditions: Bos taurus. The method, boiled down: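 Circular dichroism of Ct-DNA (6.0 × 10^-5 M) alone and with compound (2.0 × 10^-5 M), in 10 mM phosphate buffer pH 7.5 with 20 mM NaCl and 5% DMSO, 25 °C.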

The test system of series [8] is Nucleic Acid. Nature of the series: Binding affinity to calf thymus DNA assessed as change in melting temperature at 5 x 10^-6 M at pH 7.5 relative to control. Type of series: nucleic-acid assay. As to conditions: Bos taurus.
Series [9] is described as follows: Solubility in phosphate buffer at pH 7.5. Type of series: physicochemical.

Active and inactive are the calls of the source. The rule behind the calls is not given here.

With `Cn1c(-c2ccc(OCCO)cc2)[n+](C)c2c3ccccc3c3ccccc3c21`, the IC50 in series [1] was 10.7 µM; in [2] it was 14.1 µM; in series [3], 14.5 µM; in [4], 24.8 µM. Moreover, the K in series [5] was 1.68 ×10⁶ /M. Besides, the result in [6] and in series [7] was Active. The ΔTm in [8] was found to be 4.8 °C.

For the molecule `Cn1c(-c2ccc(OCCOCCOCCO)cc2)[n+](C)c2c3ccccc3c3ccccc3c21`, the IC50 in series [1] came to 7.01 µM; in series [2], 10.6 µM; in series [3], 9.12 µM; in series [4], 15.6 µM. Further, the K in series [5] was found to be 0.709 ×10⁶ /M. The result in series [6] and in [7] was Active. For the same molecule, in [8], the ΔTm was determined as 4 °C.

On to `OCCOCCOc1ccc(-c2nc3c4ccccc4c4ccccc4c3[nH]2)cc1`, for which the IC50 is 22.5 µM in series [1], 18.1 µM in series [2], 30.7 µM in [3] and 8.14 µM in series [4]. Further, the solubility entry in series [9] is “Insoluble”.

For `Cn1c(-c2ccc(OCCOCCO)cc2)[n+](C)c2c3ccccc3c3ccccc3c21`, the IC50 came to 9.35 µM in [1], 10.7 µM in [2], 11 µM in [3] and 12.1 µM in [4]. The K in series [5] came to 1.51 ×10⁶ /M. Also, the outcome in series [6] and in [7] was Active. Besides, the ΔTm in [8] was 4.2 °C.

On to `OCCOc1ccc(-c2nc3c4ccccc4c4ccccc4c3[nH]2)cc1`, for which the half-maximal inhibitory concentration (IC50) in series [1] worked out at 6.36 µM; in series [2] it was 4.65 µM; in series [3], 7.03 µM; in [4], 11.3 µM. Besides, the solubility result in series [9] is “Insoluble”.

Turning to `OCCOCCOCCOc1ccc(-c2nc3c4ccccc4c4ccccc4c3[nH]2)cc1`, the IC50 in [1] is 24.2 µM; in [2], 27.9 µM; in [3], 44.6 µM; in series [4] it was 11.9 µM. Also, the solubility entry in series [9] is listed as “Insoluble”.
